Source: ChEMBL document CHEMBL1151259, “Hemisynthetic secofriedelane triterpenes with inhibitory activity against the growth of human tumor cell lines in vitro” (J Nat Prod, 2004)

How the values were obtained:
SF-268 = assay: Cytotoxicity against human SF268 cells after 48 hrs by SRB assay; format: functional, cell-based; details: SF-268, 48 h
Outline: (§1)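 Compounds dissolved in DMSO and freshly diluted in culture medium, final DMSO 0.25%. Growth inhibition read by sulforhodamine B protein staining per the NCI screening protocol. Doxorubicin as positive control. GI50 given as mean ± SEM of 3-6 independent experiments, each in duplicate.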

MCF7 = assay: Cytotoxicity against human MCF7 cells after 48 hrs by SRB assay; format: functional, cell-based; details: MCF7, 48 h; outline: as §1
NCI-H460 = assay: Cytotoxicity against human NCI-H460 cells after 48 hrs by SRB assay; format: functional, cell-based; details: NCI-H460, 48 h; outline: as §1
[1] = Antiproliferative activity against human lymphocytes; format: cell-based; details: Lymphocyte

Row | SMILES | GI50 (SF-268) [µM] | GI50 (MCF7) [µM] | GI50 (NCI-H460) [µM] | IC50 (SF-268) [µM] | IC50 (MCF7) [µM] | IC50 (NCI-H460) [µM] | IC50 [1] [µM]
1 | CC(=O)[C@@]1(C)CC[C@H]2[C@@](C)(CC[C@@]3(C)[C@@H]4CC(C)(C)CC[C@]4(C)CC[C@]23C)[C@@H]1CCC(=O)O | 24.6 | 26.9 | 32.8 | – | – | – | –
2 | CC(=O)[C@@]1(C)CC[C@H]2[C@@](C)(CC[C@@]3(C)[C@@H]4CC(C)(C)CC[C@]4(C)CC[C@]23C)[C@@H]1CC(=O)O | 12.9 | 10.9 | 17.6 | – | – | – | –
3 | CC1(C)CC[C@]2(C)CC[C@]3(C)[C@H]4CC[C@@]5(C)[C@@H](CCC(=O)[C@@]5(C)O)[C@]4(C)CC[C@@]3(C)[C@@H]2C1 | > 110 | > 110 | > 110 | – | – | – | –
4 | CC1(C)CC[C@]2(C)CC[C@]3(C)[C@H]4CC[C@@]5(C)[C@@H](CCC(=O)[C@]5(C)O)[C@]4(C)CC[C@@]3(C)[C@@H]2C1 | > 50 | > 50 | > 50 | – | – | – | –
5 | COc1cccc2c1C(=O)c1c(O)c3c(c(O)c1C2=O)C[C@@](O)(C(=O)CO)C[C@@H]3O[C@H]1C[C@H](N)[C@H](O)[C@H](C)O1 [DOXORUBICIN] | 0.094 | 0.0428 | 0.094 | – | – | – | –
6 | C[C@@H](C(=O)O)[C@@]1(C)CC[C@H]2[C@@](C)(CC[C@@]3(C)[C@@H]4CC(C)(C)CC[C@]4(C)CC[C@]23C)[C@@H]1CC=O | – | – | – | 5.4 | 5.4 | 5.4 | 10.7
7 | COC(=O)CC[C@H]1[C@]2(C)CC[C@@]3(C)[C@@H]4CC(C)(C)CC[C@]4(C)CC[C@]3(C)[C@H]2CC[C@]1(C)C(C)=O | > 110 | > 110 | > 110 | – | – | – | –
8 | COC(=O)C[C@H]1[C@]2(C)CC[C@@]3(C)[C@@H]4CC(C)(C)CC[C@]4(C)CC[C@]3(C)[C@H]2CC[C@]1(C)C(C)=O | 106 | 101 | 93.9 | – | – | – | –
